# Source: ChEMBL document CHEMBL1152668, “Synthesis, reactivity and biological evaluation of novel halogenated tripentones” (Bioorg Med Chem, 2009)
# Active and inactive are the calls of the source. No cut-off for these calls is given here.
# Columns and labels:
# KB [1] = assay: Growth inhibition of human KB cells at 1 uM after 72 hrs by MTS assay; assay type: functional; details: read-out: GI
# KB [2] = assay: Growth inhibition of human KB cells at 10 uM after 72 hrs by MTS assay; assay type: functional; details: read-out: GI
# L1210 = assay: Cytotoxicity against mouse L1210 cells after 72 hrs by MTS assay; assay type: functional, cell-based; details: L1210, 72 h
# MRC5 = assay: Cytotoxicity against human MRC5 cells at 0.05 to 1000 nM after 72 hrs by MTS assay; assay type: cell-based; details: mrc5, 72 h, 1 µM
# Procedure, shortened: (§1)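 Cells maintained in D-MEM with 10% fetal calf serum, penicillin, streptomycin and fungizone under 5% CO2. Plated in 96-well plates and dosed 24 h later with compound in DMSO, 0.05 nM to 1 µM, with 1% DMSO vehicle controls. After 72 h, MTS added for 3 h at 37 °C and A490 read. Inhibition = (1 − OD treated/OD control)×100; IC50 from separate duplicates.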
# KB [3] = assay: Cytotoxicity against human KB cells at 0.05 to 1000 nM after 72 hrs by MTS assay; assay type: functional, cell-based; procedure, shortened: as §1
# Vero = assay: Cytotoxicity against african green monkey Vero cells at 0.05 to 1000 nM after 72 hrs by MTS assay; assay type: cell-based; details: chlorocebus sabaeus, 1 µM; procedure, shortened: as §1
# MCF7 = assay: Cytotoxicity against human MCF7 cells at 0.05 to 1000 nM after 72 hrs by MTS assay; assay type: functional, cell-based
# Procedure, shortened: (§2)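 Cultured in RPMI medium under 5% CO2, then seeded in 96-well plates and treated 24 h later with DMSO solutions at 0.05 nM–1 µM, with 1% DMSO vehicle controls. After 72 h exposure, MTS incubated 3 h at 37 °C and absorbance read at 490 nm. Inhibition = (1 − OD490 treated/OD490 control)×100; IC50 from separate duplicate experiments.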
# HCT-116 = assay: Cytotoxicity against human HCT116 cells at 0.05 to 1000 nM after 72 hrs by MTS assay; assay type: functional, cell-based; procedure, shortened: as §2
# HL-60 = assay: Cytotoxicity against human HL60 cells at 0.05 to 1000 nM after 72 hrs by MTS assay; assay type: functional, cell-based; procedure, shortened: as §2
# HCT-15 = assay: Cytotoxicity against human HCT15 cells at 0.05 to 1000 nM after 72 hrs by MTS assay; assay type: functional, cell-based; procedure, shortened: as §2
SMILES,inhibition of growth at 1 µM (KB [1]) [%],inhibition of growth at 10 µM (KB [2]) [%],IC50 (L1210) [nM],further results
COC(=O)/C=C/c1cc2n(c1)-c1c(-c3ccc(OC)c(O)c3)csc1C2=O,3,1,–,–
COc1ccc(-c2csc3c2-n2cc(-c4cccnc4)cc2C3=O)cc1O,20,64,–,–
COc1ccc(-c2csc3c2-n2cc(-c4ccc(OC)c(OC)c4)cc2C3=O)cc1O,15,97,–,–
COc1ccc(-c2cc3n(c2)-c2c(-c4ccc(OC)c(O)c4)csc2C3=O)cc1O,15,90,–,–
COc1ccc(-c2csc3c2-n2cc(-c4cc(OC)c(OC)c(OC)c4)cc2C3=O)cc1O,–,35,–,–
COc1ccc(-c2csc3c2-n2cc(Br)cc2C3=O)cc1O,94,94,17,–
COc1ccc(-c2cc3n(c2)-c2c(-c4ccc(OC)c(O)c4)csc2C3=O)cc1,94,98,113,–
COc1ccc(-c2csc3c2-n2cccc2C3=O)cc1O,86,86,4,Activity (MRC5): Non-toxic; Activity (KB [3]): Active; Activity (Vero): Non-toxic; Activity (MCF7): Active; Activity (HCT-116): Active; Activity (HL-60): Active; Activity (HCT-15): Active
